Shown is part of a subset that was picked to be rich in hits.
Redox H2O2 prof = compounds producing H2O2 with reducing agent – biochemical, NIH compound library profiling, artefact control for MLSCN library redox annotation, primary screen | AID 878, 2007 | activation, % at 10 µM | DTT-dependent redox cycling H2O2, phenol red/HRP absorbance; 100% = 100 µM peroxide control, 0% = buffer | 200,000 tested, 0.03% active;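 active = activation of at least 50% relative to the plate's high and low controls in the primary single-dose screen; inactive = activation below 50%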;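 note: compound incubated with DTT at 0.8 mM final as the reducing agent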
L major viab = Leishmania major promastigote growth inhibition, primary screen; Leishmania major promastigotes, resazurin fluorescence viability; inhibition, % at 10 µM; 200,000 tested, 9% active; in the data active = inhibition above about 50%;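 note: promastigotes grown with compound for 44 hours at 28 °C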
MPTP inh = mitochondrial permeability transition pore inhibitors, primary screen, biochemical, isolated mouse mitochondria, absorbance | Ca2+ swelling absorbance, 30 min | inhibition, % at 10 µM | 360,000 tested, 1.4% active | AID 602449, 2012;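 active = inhibition of 50% or more, scaled per plate between neutral and stimulator controls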;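 note: 0% = DMSO wells given calcium and 100% = 1 mM EGTA wells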
Hep lipid drop = inhibitors of hepatocyte lipid droplet formation, primary screen, imaging, high-throughput imaging, BODIPY stain. AML12 mouse hepatocytes, oleate lipid droplets. AID 1656, 2009. inhibition, % at 6.5 µM. 240,000 tested, 0.4% active;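 active = lipid droplet intensity inhibited by at least 50%, with more than 500 cells counted; inconclusive = wells with under 300 cells, treated as cytotoxic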
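Technique: fluorescence imaging, 20x objective, two fields per well / Assay system: AML12 hepatocytes (mouse) / Measure: % inhibition of lipid droplet signal / Doses: 6.5 µM single-point dosing / Incubation: overnight exposure / Reagent: 100 µM oleic acid challenge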
T cruzi inh = inhibitors of intracellular T. cruzi growth, primary screen, luminescence, NIH3T3 host cells; T. cruzi beta-gal in NIH3T3, 90 h; inhibition, % (concentration not given with the values); 300,000 tested, 1.4% active;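 active = mean inhibition across valid replicates above about 55%, limit read from the data; inconclusive = mean below that limit but half or more replicates reach it; inactive = mean below it, under half of replicates reach it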;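 note: signal also drops with host cell toxicity which is not excluded here; 0% = plate median of DMSO wells and 100% = zero luminescence signal; higher percent means less beta-gal luminescence so fewer parasites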
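System: Mouse NIH/3T3 fibroblasts infected with β-gal-expressing T. cruzi Tulahuen C4 | Quantity: NIH/3T3 cells, 5,000 per well | Reagent: 5000 reporter trypomastigotes per well | Dosing: Compound pinned at 50 nL/well, DMSO | Schedule: 3 h host attachment, then at least 90 h co-culture | Detection: GalScreen luminescence, 60 min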
Starred values were filed as active, the others as inactive; ? = inconclusive; . = no result given.

SMILES | Redox H2O2 prof | L major viab | MPTP inh | Hep lipid drop | T cruzi inh
CS(=O)(=O)N1CCCC(C(=O)Nc2ccc3c(c2)OCCO3)C1 (configuration not stated) | -0.4 | -7.8 | 1.1 | 35.2 | 5.9
Cc1cc(C)c(NC(=O)c2ccc3c(c2)CCN3S(C)(=O)=O)c(C)c1 | . | . | 0.6 | 3.8 | -9.2
CCCCNc1c(-c2ccc(SC3CCCCC3)cc2)nc2ccccn12 | . | . | 1.6 | . | 71.2*
CCc1sc(C(=O)NCCCn2ccnc2)cc1Br | . | . | 0.6 | -12.3 | 26.2
COc1cc(Br)cc(C(=O)N2CCc3ccccc32)c1OC | . | . | -0.5 | . | .
O=C(c1cc2ccccc2oc1=O)N(Cc1ccccc1)Cc1ccc2c(c1)OCO2 | -0.3 | 61.0* | 0.1 | -17.5 | 14.5
COc1ccc(NS(=O)(=O)c2ccc(Cl)c(NC(=O)c3ccccc3F)c2)cc1 | . | . | 1.2 | . | .
O=C(Nc1ccccc1N1CCCCC1)c1ccc(Cl)c([N+](=O)[O-])c1 | -1.5 | 16.8 | 2.1 | -5.6 | -4.0
COc1ccccc1N1CCN(C(=O)c2c(C)noc2C)CC1 | . | . | 3.0 | 10.8 | 3.4
O=C(CCNC(=O)c1ccc([N+](=O)[O-])cc1)NCc1ccco1 | . | . | 0.2 | . | .
COc1ccc(OCC(=O)Nc2ccccc2C(=O)Nc2ccc(C(=O)O)cc2)cc1 | . | . | 1.3 | 9.0 | -13.8
Cc1nc(-c2ccccn2)nc(N2CCOCC2)c1Cl | . | . | 0.1 | 22.1 | -56.8
CC(Cc1cccs1)NC(=O)Nc1ccccc1 (configuration not stated) | 1.6 | 4.4 | 1.3 | . | 1.1
COC(=O)N/N=C/c1ccc([N+](=O)[O-])s1 | 0.0 | 68.8* | 0.8 | -34.0 | 34.2
COc1ccc(-c2nn(-c3ccccc3)cc2/C=N/NC(=O)c2cccc(S(=O)(=O)Nc3ccccc3Cl)c2)cc1 | -0.3 | 81.3* | 4.9 | -3.6 | -21.6
COc1cc(OC)cc(C(=O)N2CCN(S(=O)(=O)c3ccc(Cl)s3)CC2)c1 | . | . | -0.2 | . | .
CCc1ccc(N=c2c([N+](=O)[O-])nn(-c3ccc4c(c3)OCCO4)n2O)cc1 | 0.3 | 48.8 | 1.5 | 25.5 | 61.8*
CSc1ccc(C(=S)N2CCN(Cc3ccccc3)CC2)cc1 | 0.9 | 93.7* | 2.7 | . | 12.9
CC1(C)CC1C(=O)Nc1ccc([N+](=O)[O-])cc1Br (configuration not stated) | -0.3 | -3.9 | 1.9 | -3.8 | -6.7
COc1cccc(/C=N/Nc2cc(-n3nc(C)cc3-c3ccccc3)ncn2)c1O | -0.1 | 67.1* | 7.8 | 13.8 | 33.3
CCOC(=O)C1CCCN(Cc2nc(N)nc(Nc3ccc(OC)cc3)n2)C1 (configuration not stated) | 2.0 | 4.0 | -0.4 | -1.7 | -2.1
CNC[C@@H]1Oc2cc(Br)ccc2S(=O)(=O)N([C@@H](C)CO)C[C@@H]1C | . | . | -1.2 | . | .
COc1ccc(S(=O)(=O)Nc2ccc(-c3ccc4nncn4n3)cc2)c(OC)c1 | . | . | -2.9 | . | -0.5
COc1cc(-c2cc(C(=O)Nc3c(Cl)cc(Cl)cc3Cl)c3ccccc3n2)cc(OC)c1OC | . | 81.3* | 3.0 | 30.9 | -4.5
CCCCNc1nc2ccccc2n1CC(=O)N1CCc2ccccc2C1 | 0.2 | 69.9* | 2.4 | . | 8.8
SMILES | Redox H2O2 prof | L major viab | MPTP inh | Hep lipid drop | T cruzi inh
COc1ccccc1N(C)S(=O)(=O)c1ccc(C(=O)OCC(=O)c2c[nH]c3ccccc23)cc1 | -0.4 | 100.1* | 1.8 | -10.6 | -1.4
COc1cccc(-n2c(N)c(C(=O)Nc3c(C)n(C)n(-c4ccccc4)c3=O)c3nc4ccccc4nc32)c1 | . | . | 1.4 | 4.8 | 12.6
CC[C@H](C)[C@H](NC(N)=O)C(=O)Nc1ccccc1F | -0.2 | -8.0 | 1.0 | -1.2 | 3.1
O=C(c1cccs1)N1CCN(C2CCCCC2)CC1 | 0.7 | 83.2* | 1.1 | . | 14.3
CC(C)C1C(c2ccccc2)N(C)C(c2ccccc2)CC1(O)c1ccccc1 (configuration not stated) | 0.3 | 39.6 | 3.2 | 16.3 | 58.0*
O=C(/C=C/c1ccc(F)cc1)NC(=S)Nc1ccccc1C(=O)NC1CCCCC1 | -4.4 | 1.5 | 0.7 | . | -4.0
CC(=O)c1cccc(-c2ccnc3c2CC(C(=O)NCC2CCOCC2)O3)c1 (configuration not stated) | . | . | -1.2 | . | .
O=C(c1ccco1)N1CCN(CCCCOc2cccc3ccccc23)CC1 | 0.6 | 87.5* | 0.6 | -21.7 | 14.9
O=C(COc1coc(CN2CCc3ccccc3C2)cc1=O)Nc1ccc(F)cc1F | . | . | -2.1 | . | 24.7
c1ccc(CN(Cc2cccs2)C(c2cccs2)c2nnnn2C2CCCC2)cc1 (configuration not stated) | -1.5 | 89.3* | 1.1 | -22.9 | 0.8
CC(C)c1ccccc1OCC(O)CN1CCN(S(=O)(=O)c2ccc([N+](=O)[O-])cc2)CC1 (configuration not stated) | . | . | 1.6 | -21.6 | 54.8*
COc1ccc(O)c(/C=N/Nc2nc3ccccc3[nH]2)c1 | 0.2 | 88.4* | -0.5 | 3.9 | -15.9
O=C(Cn1ncc2c([nH]c3ccccc32)c1=O)N1CCN(c2ccccn2)CC1 | . | . | -0.1 | -14.2 | -12.2
CC(C)C(O)(CC#CCN1CCCC1)c1ccccc1 (configuration not stated) | -0.3 | 54.4* | -0.8 | 4.2 | 50.0
COc1cccc(NC(=S)Nc2ccc(F)cc2)c1 | . | . | 1.1 | -1.0 | 5.1
COc1ccc(/C=C/C(=O)NC(=S)NNC(=O)Cc2cccs2)cc1 | -1.3 | 98.2* | 7.6 | 8.2 | 15.1
COc1cc(C2C(C#N)=C(N)Oc3c2ccc2ccccc32)ccc1OCC(=O)Nc1cccc(C)c1 (configuration not stated) | 0.6 | 75.7* | 1.6 | 29.5 | 7.3
CCN(CC)CCP(=O)(c1ccccc1)c1ccccc1 | -1.6 | -1.9 | 1.2 | -7.9 | -10.8
O=C(CNC(=O)c1cccc(F)c1)N/N=C/c1cc(Br)ccc1OCc1ccccc1 | 1.1 | 51.1* | 6.1 | -18.3 | 13.2
COc1ccc2c(c1)-c1nc(/N=C/c3cccc(OC)c3O)sc1CC2 | 0.3 | 60.5* | -1.3 | -6.2 | -20.8
O=C(c1cc(N2C(=O)C3C4CCC(C4)C3C2=O)ccc1Cl)N1CCN(c2ccc(F)cc2)CC1 (configuration not stated) | 0.3 | 75.4* | -0.3 | 6.9 | 21.7
O=C(CSc1nnc(-c2c[nH]c3ccccc23)o1)N(Cc1ccccc1)c1ccc(F)cc1 | 2.7 | 64.3* | 19.5 | -4.0 | 54.6*
CC(C)C(O)(C#CCN1CCCCCC1)c1ccccc1 (configuration not stated) | 0.0 | 82.5* | 1.0 | -7.2 | -36.8
Cc1cccc(/N=C/c2sc3ccccc3c2O)n1 | . | . | 12.0 | 27.3 | 8.3
CCCOc1ccc2oc(=O)c3c(c2c1)CCCN3C(=O)CN(C)Cc1ccccc1 | 1.6 | 58.1* | -0.3 | . | 24.3
COc1ccc(C[C@H]2CN3C(=NC[C@H]3Cc3ccccc3)N2CCNC(=O)CCC2CCCCC2)cc1 | 0.3 | 76.3* | 1.2 | -0.2 | 7.2
Cc1cccc(-c2cc(C(=O)NCc3ccccn3)c3ccccc3n2)c1 | 0.3 | 6.0 | -2.4 | 0.4 | 6.0
O=C(CS(=O)(=O)Cc1ccccc1)N1CCN(Cc2ccc3c(c2)OCO3)CC1 | -1.5 | 69.0* | -0.9 | -12.1 | -9.4

Assay outcomes as filed in PubChem BioAssay.
